Legend:
[1] = Dissociation constant (pKa); assay type: physicochemical
[2] = system: Escherichia coli; test: Generation rate constant […] obtained from the inhibition of growth of Escherichia coli cells; assay type: organism-based
[3] = system: Escherichia coli; test: Evaluated for percent inhibition against N-acetyl-L-[14C] phenylalanylpuromycin formation at 8e-4M; assay type: functional
In short: (§1)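 Cell-free puromycin reaction with E. coli MRE-600 70S ribosomes (NH4Cl-washed, 4.0 A260 units) in 0.1 mL containing 0.05 M Tris-HCl pH 7.4, 0.1 M NH4Cl, 0.01 M MgCl2, 10 μg poly(U), 0.20 A260 unit N-Ac-[14C]Phe-tRNA, puromycin and inhibitor. Incubated at 37 °C for 30 min. Product extracted into ethyl acetate and counted by scintillation. Single-point inhibition was read at 8×10^-4 M.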

[4] = Evaluated for the inhibition constant determined from the Dixon and slope vs. inhibitor concentration plots; assay type: functional, Escherichia coli
In short: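 Ki values came from the E. coli MRE-600 70S ribosome puromycin reaction, using poly(U), N-Ac-[14C]Phe-tRNA and puromycin in Tris-HCl pH 7.4 with NH4Cl and MgCl2, at 37 °C for 30 min. Inhibitor concentration was varied. Ethyl acetate-extracted product was counted by scintillation. Ki was derived from Dixon plots built by linear regression and from slope versus inhibitor concentration plots.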

[5] = system: Escherichia coli; test: Evaluated for the concentration required for a 50% inhibition of N-acetyl-L-[14C] phenylalanylpuromycin formation; assay type: functional; in short: as §1

pKa [1] | Log k [2] | Ki [4] [µM] | Structure (SMILES) | inhibition [3] [%] | ID50 [5] [µM]
4.76 | 0.48 | – | CC(=O)NC(CO)C(O)c1ccc([N+](=O)[O-])cc1 (configuration not stated) | 34 | –
4.83 | – | – | O=C(NC(CO)C(O)c1ccc([N+](=O)[O-])cc1)C1CC1 (configuration not stated) | 20 | –
3.12 | – | – | O=C(NC(CO)C(O)c1ccc([N+](=O)[O-])cc1)c1ccco1 (configuration not stated) | 10 | –
3.83 | – | – | O=C(CO)NC(CO)C(O)c1ccc([N+](=O)[O-])cc1 (configuration not stated) | 10 | –
2.86 | 1.71 | 27 | O=C(CCl)NC(CO)C(O)c1ccc([N+](=O)[O-])cc1 (configuration not stated) | – | 500
1.29 | – | 1.6 | O=C(N[C@H](CO)[C@H](O)c1ccc([N+](=O)[O-])cc1)C(Cl)Cl [CHLORAMPHENICOL] | – | 30
4.88 | – | – | CCC(=O)NC(CO)C(O)c1ccc([N+](=O)[O-])cc1 (configuration not stated) | 39 | –
– | 1.84 | 1 | O=C(NC(CO)C(O)c1ccc([N+](=O)[O-])cc1)C(Br)Br (configuration not stated) | – | 70

Further lines, the molecule ahead of its results:

Structure (SMILES) | pKa [1] | Log k [2] | Ki [4] [µM] | inhibition [3] [%] | ID50 [5] [µM]
O=C(CF)NC(CO)C(O)c1ccc([N+](=O)[O-])cc1 (configuration not stated) | 2.66 | 1.16 | – | 27 | –
[N-]=[N+]=NCC(=O)NC(CO)C(O)c1ccc([N+](=O)[O-])cc1 (configuration not stated) | 3.03 | – | 22 | 60 | –
O=[N+]([O-])c1ccc(C(O)C(CO)NP(=O)(O)CCl)cc1 (configuration not stated) | 1.4 | – | – | 10 | –
CS(=O)(=O)NC(CO)C(O)c1ccc([N+](=O)[O-])cc1 (configuration not stated) | -0.6 | – | 1.1 | – | 200
O=C(NC(CO)C(O)c1ccc([N+](=O)[O-])cc1)C1CCC1 (configuration not stated) | 4.79 | – | – | 10 | –
O=CNC(CO)C(O)c1ccc([N+](=O)[O-])cc1 (configuration not stated) | 3.77 | – | – | 10 | –
CCCC(=O)NC(CO)C(O)c1ccc([N+](=O)[O-])cc1 (configuration not stated) | 4.82 | 0.71 | – | 34 | –
O=C(NC(CO)C(O)c1ccc([N+](=O)[O-])cc1)C(Cl)(Cl)Cl (configuration not stated) | 0.65 | 0.75 | 3 | – | 250
N#CCC(=O)NC(CO)C(O)c1ccc([N+](=O)[O-])cc1 (configuration not stated) | 2.43 | 0.14 | 1.7 | – | 350
